# Results: ChEMBL document CHEMBL4052815, “Amphiphilic Modulation of Glycosylated Antitumor Ether Lipids Results in a Potent Triamino Scaffold against Epithelial Cancer Cell Lines and BT474 Cancer Stem Cells” (J Med Chem, 2017)
# Calls of active or inactive are those of the source. The calls are words filed in the database; no cut-off is given here.
# Assays:
# BT-474 [1] = experiment: Cytotoxicity against human BT474 cells assessed as decrease in cell viability after 48 hrs by MTS assay; assay type: functional; conditions: BT-474, 48 h
# How it was run: (§1)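 Cells grown at 37 °C, 5% CO2, with 10% FBS and penicillin/streptomycin: MDA-MB-231, JIMT1 and DU145 in DMEM, PC3 in F12K, BT474 in Hybricare, MiaPaCa2 in DMEM plus 2.5% horse serum. Cells (7500–9000/well) were plated for 24 h, then exposed to 0–20 µM for 48 h. MTS was added for 1–4 h and OD490 read, blank-subtracted, relative to vehicle. CC50 was read from plots; mean ± SD, six independent determinations.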
# DU-145 [2] = experiment: Induction of morphological changes in human DU145 cells at 6 uM after 4 hrs by bright field microscopic method; assay type: functional, cell-based
# How it was run: (§2)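 DU145 and JIMT1 grown in DMEM with 10% FBS and antibiotics, plated 24 h, then given 4–6 µM for 5–6 h (legend: 4 h). Ethidium homodimer-1 was added at 2 µM final, and cells were examined by bright-field and fluorescence microscopy at ×20. Controls: untreated cells, and 0.01% Triton X-100 for 10 min.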
# U-251 [3] = experiment: Cytotoxicity against human U251 cells assessed as decrease in cell viability after 48 hrs by MTS assay; assay type: functional; conditions: U-251, 48 h
# How it was run: (§3)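 Exponentially growing cells (7500–9000/well) were seeded for 24 h, then given compound at 0–20 µM for a further 48 h. MTS reagent (20% v/v) was added for 1–4 h and OD490 read. Blanks were cell-free media wells, and viability was expressed relative to vehicle controls. CC50 was read from viability plots; mean ± SD of six independent determinations.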
# MDA-MB-231 [4] = experiment: Cytotoxicity against human MDA-MB-231 cells assessed as decrease in cell viability after 48 hrs by MTS assay; assay type: functional; conditions: MDA-MB-231, 48 h; how it was run: as §1
# Hs-578T [5] = experiment: Cytotoxicity against human Hs 578T cells assessed as decrease in cell viability at 6 uM after 48 hrs by MTS assay relative to control; assay type: functional
# BT-474 [6] = experiment: Induction of disintegration of human BT474 cancer stem cell spheroids at 7.5 uM after 3 days by microscopic method; assay type: functional, cell-based
# How it was run: (§4)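 BT474 stem-cell spheroids (ALDH1-sorted, formed over 6 days in Mammocult on ultra-low adhesion plates) exposed to 0, 7.5 or 20 µM for 3 days. Integrity was judged by light microscopy at ×10 against untreated spheroid wells.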
# JIMT-1 [7] = experiment: Induction of morphological changes in human JIMT1 cells at 6 uM after 4 hrs by bright field microscopic method; assay type: functional, cell-based; how it was run: as §2
# DU-145 [8] = experiment: Membranolytic activity in human DU145 cells at 6 uM after 4 hrs by ethidium homodimer-1 staining-based fluorescence microscopic method; assay type: functional, cell-based; how it was run: as §2
# BT-474 [9] = experiment: Cytotoxicity against human BT474 cancer stem cell spheroids assessed as decrease in cell viability at 2 to 10 uM after 3 days by MTS assay
# MDA-MB-468 [10] = experiment: Cytotoxicity against human MDA-MB-468 cells assessed as decrease in cell viability at 6 uM after 48 hrs by MTS assay relative to control; assay type: functional
# BT-474 [11] = experiment: Cytotoxicity against human BT474 cells assessed as cell viability at 4 to 10 uM after 48 hrs by MTS assay relative to control; assay type: functional; how it was run: as §1
# MDA-MB-231 [12] = experiment: Cytotoxicity against human MDA-MB-231 cells assessed as decrease in cell viability at 6 uM after 48 hrs by MTS assay relative to control; assay type: functional
# JIMT-1 [13] = experiment: Membranolytic activity in human JIMT1 cells at 6 uM after 4 hrs by ethidium homodimer-1 staining-based fluorescence microscopic method; assay type: functional, cell-based; how it was run: as §2
# MDA-MB-453 [14] = experiment: Cytotoxicity against human MDA-MB-453 cells assessed as decrease in cell viability after 48 hrs by MTS assay; assay type: functional; conditions: MDA-MB-453, 48 h
# JIMT-1 [15] = experiment: Cytotoxicity against human JIMT1 cells assessed as decrease in cell viability at 2 to 8 uM in presence of pan-caspase inhibitor Q-VD-OPh after 48 hrs by MTS assay; assay type: functional, cell-based
# How it was run: (§5)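 DU145 or JIMT1 cells seeded for 24 h, then given 40 µM pan-caspase inhibitor along with varying compound concentrations. Incubation continued 48 h, then MTS (20% v/v) for 1–4 h, OD490 read. Values are blank-subtracted and relative to vehicle controls; mean ± SD.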
# MDA-MB-231 [16] = experiment: Cytotoxicity against human MDA-MB-231 cells assessed as cell viability at 4 to 10 uM after 48 hrs by MTS assay relative to control; assay type: functional; how it was run: as §1
# [17] = Ratio of compound concentration showing <20% hemolysis in ovine erythrocytes to CC50 for human BT474 cells
# MDA-MB-453 [18] = experiment: Cytotoxicity against human MDA-MB-453 cells assessed as decrease in cell viability at 6 uM after 48 hrs by MTS assay relative to control; assay type: functional
# BT-474 [19] = experiment: Cytotoxicity against human BT474 cancer stem cell spheroids assessed as cell viability at 10 uM after 3 days by MTS assay relative to control; conditions: BT-474, 72 h
# [20] = Cytotoxicity against human U87 cells assessed as decrease in cell viability after 48 hrs by MTS assay; assay type: functional, U-87MG ATCC; conditions: U-87 MG; how it was run: as §3
# [21] = Cytotoxicity against human A2780C/P cells assessed as decrease in cell viability after 48 hrs by MTS assay; assay type: functional; how it was run: as §3
# MIA PaCa-2 [22] = experiment: Cytotoxicity against human MIAPaCa2 cells assessed as decrease in cell viability after 48 hrs by MTS assay; assay type: functional; conditions: MIA PaCa-2, 48 h; how it was run: as §1
# JIMT-1 [23] = experiment: Cytotoxicity against human JIMT1 cells assessed as decrease in cell viability after 48 hrs by MTS assay; assay type: functional; conditions: JIMT-1, 48 h; how it was run: as §1
# MDA-MB-468 [24] = experiment: Cytotoxicity against human MDA-MB-468 cells assessed as decrease in cell viability after 48 hrs by MTS assay; assay type: functional; conditions: MDA-MB-468, 48 h
# Hs-578T [25] = experiment: Cytotoxicity against human Hs 578T cells assessed as decrease in cell viability after 48 hrs by MTS assay; assay type: functional
# U-251 [26] = experiment: Cytotoxicity against human U251 cells assessed as cell viability at 4 to 8 uM after 48 hrs by MTS assay relative to control; assay type: functional; how it was run: as §3
# A2780S [27] = experiment: Cytotoxicity against human A2780S cells assessed as decrease in cell viability after 48 hrs by MTS assay; assay type: functional; how it was run: as §3
# BT-549 [28] = experiment: Cytotoxicity against human BT549 cells assessed as decrease in cell viability after 48 hrs by MTS assay; assay type: functional; conditions: BT-549, 48 h
# DU-145 [29] = experiment: Cytotoxicity against human DU145 cells assessed as decrease in cell viability after 48 hrs by MTS assay; assay type: functional; conditions: DU-145, 48 h; how it was run: as §1
# BT-474 [30] = experiment: Induction of disintegration of human BT474 cancer stem cell spheroids at 20 uM after 3 days by microscopic method; assay type: functional, cell-based; how it was run: as §4
# BT-474 [31] = experiment: Cytotoxicity against human BT474 cancer stem cell spheroids assessed as cell viability at 20 uM after 3 days by MTS assay relative to control; conditions: BT-474, 72 h
# [32] = Cytotoxicity against human U87 cells assessed as cell viability at 4 to 8 uM after 48 hrs by MTS assay relative to control; assay type: functional, U-87MG ATCC; how it was run: as §3
# [33] = Cytotoxicity against human A2780C/P cells assessed as cell viability at 4 to 8 uM after 48 hrs by MTS assay relative to control; assay type: functional; how it was run: as §3
# JIMT-1 [34] = experiment: Cytotoxicity against human JIMT1 cells assessed as cell viability at 4 to 10 uM after 48 hrs by MTS assay relative to control; assay type: functional; how it was run: as §1
# PC-3 [35] = experiment: Cytotoxicity against human PC3 cells assessed as decrease in cell viability after 48 hrs by MTS assay; assay type: functional; conditions: PC-3, 48 h; how it was run: as §1
# MIA PaCa-2 [36] = experiment: Cytotoxicity against human MIAPaCa2 cells assessed as cell viability at 4 to 10 uM after 48 hrs by MTS assay relative to control; assay type: functional; how it was run: as §1
# A2780S [37] = experiment: Cytotoxicity against human A2780S cells assessed as cell viability at 4 to 8 uM after 48 hrs by MTS assay relative to control; assay type: functional; how it was run: as §3
# PC-3 [38] = experiment: Cytotoxicity against human PC3 cells assessed as cell viability at 4 to 10 uM after 48 hrs by MTS assay relative to control; assay type: functional; how it was run: as §1
# DU-145 [39] = experiment: Cytotoxicity against human DU145 cells assessed as cell viability at 4 to 10 uM after 48 hrs by MTS assay relative to control; assay type: functional; how it was run: as §1
# BT-549 [40] = experiment: Cytotoxicity against human BT549 cells assessed as decrease in cell viability at 6 uM after 48 hrs by MTS assay relative to control; assay type: functional
# DU-145 [41] = experiment: Cytotoxicity against human DU145 cells assessed as decrease in cell viability at 2 to 8 uM in presence of pan-caspase inhibitor Q-VD-OPh after 48 hrs by MTS assay; assay type: functional, cell-based; how it was run: as §5
compound,measurement,setting,value
CCCCCCCCCCCCCCCCOC[C@H](CO[C@@H]1O[C@H](CNCCCCCCCCCCCCN)[C@@H](O)[C@H](O)[C@H]1N)OC,CC50,BT-474 [1],1.6 µM
same,Activity,DU-145 [2],Active
same,CC50,U-251 [3],2.6 µM
same,CC50,MDA-MB-231 [4],1.5 µM
same,Activity,Hs-578T [5],>95%
same,Activity,BT-474 [6],Active
same,Activity,JIMT-1 [7],Active
same,Activity,DU-145 [8],inactive
same,Activity,BT-474 [9],Active
same,Activity,MDA-MB-468 [10],>95%
same,Activity,BT-474 [11],0%
same,Activity,MDA-MB-231 [12],>95%
same,Activity,JIMT-1 [13],inactive
same,CC50,MDA-MB-453 [14],4 µM
same,Activity,JIMT-1 [15],Active
same,Activity,MDA-MB-231 [16],0%
same,Ratio,[17],15
same,Activity,MDA-MB-453 [18],>95%
same,viability at 10 µM,BT-474 [19],2%
same,CC50,[20],2.5 µM
same,CC50,[21],3.8 µM
same,CC50,MIA PaCa-2 [22],4 µM
same,CC50,JIMT-1 [23],3.4 µM
same,CC50,MDA-MB-468 [24],2 µM
same,CC50,Hs-578T [25],1.8 µM
same,Activity,U-251 [26],0%
same,CC50,A2780S [27],2.4 µM
same,CC50,BT-549 [28],2.5 µM
same,CC50,DU-145 [29],3.8 µM
same,Activity,BT-474 [30],Active
same,viability at 20 µM,BT-474 [31],0%
same,Activity,[32],0%
same,Activity,[33],0%
same,Activity,JIMT-1 [34],0%
same,CC50,PC-3 [35],2 µM
same,Activity,MIA PaCa-2 [36],0%
same,Activity,A2780S [37],0%
same,Activity,PC-3 [38],0%
same,Activity,DU-145 [39],0%
same,Activity,BT-549 [40],>95%
same,Activity,DU-145 [41],Active
CCCCCCCCCCCCCCCCOC[C@H](CO[C@@H]1O[C@H](CN)[C@@H](O)[C@H](O)[C@H]1NCCCCCCCCCCCCN)OC,CC50,BT-474 [1],13.5 µM
same,CC50,MDA-MB-231 [4],5.5 µM
same,Activity,BT-474 [6],Active
same,CC50,MIA PaCa-2 [22],8.5 µM
same,CC50,JIMT-1 [23],8 µM
same,CC50,DU-145 [29],7.5 µM
same,Activity,BT-474 [30],Active
same,viability at 20 µM,BT-474 [31],0%
same,CC50,PC-3 [35],8.5 µM
CC[C@@H](C(=O)[C@@H](C)[C@@H](O)[C@H](C)[C@@H]1O[C@@H]([C@@H](CC)C(=O)O)CC[C@@H]1C)[C@H]1O[C@]2(C=C[C@@H](O)[C@]3(CC[C@@](C)([C@H]4CC[C@](O)(CC)[C@H](C)O4)O3)O2)[C@H](C)C[C@@H]1C,Activity,BT-474 [6],inactive
same,Activity,BT-474 [30],Active
